# According to ChEMBL document CHEMBL2311318, “Lead optimization of a dihydropyrrolopyrimidine inhibitor against phosphoinositide 3-kinase (PI3K) to improve the phenol glucuronic acid conjugation” (Bioorg Med Chem Lett, 2013):
# How the values were obtained:
# [1] = target: Phosphatidylinositol 4,5-bisphosphate 3-kinase catalytic subunit alpha isoform (Homo sapiens, UniProt P42336); assay: Inhibition of PI3Kalpha (unknown origin) using phosphatidylinositol 4,5-bisphosphate as substrate
# Outline: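 Recombinant PI3Kα (p110α/p85α) activity was measured with the Adapta Universal Kinase Assay using PIP2:PS lipid substrate.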
# [2] = Half life in human liver microsomes at 5 uM in presence of UDPGA; assay type: ADME, Microsome
# Outline: (§1)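 Human or mouse liver microsomes (1.0 mg protein/ml) were pretreated with 25 µg/ml alamethicin in 50 mM Tris-HCl, pH 7.5, at 4 °C for 30 min to release UGTs. Compound at 5 µM was then incubated with 2 mM UDPGA at 37 °C for 60 min. The reaction was quenched with three volumes of acetonitrile and centrifuged.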
# [3] = Half life in BALB/c nu mouse at 100 mg/kg, po; assay type: ADME, organism-based; set-up: dose 100 mg/kg, route oral; details: in vivo
# Outline: (§2)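 Female BALB/c-nu mice, n = 2 per group, dosed iv at 10 mg/kg or po at 100 mg/kg. Heparinized blood drawn at 0.08, 0.25, 2, 4, 7 and 24 h after iv dosing, and at 0.50, 2, 4, 7 and 24 h after po dosing. Plasma stored at -80 °C and assayed by LC–MS/MS. Parameters come from non-compartmental analysis and are the mean of two animals.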
# [4] = Cmax in BALB/c nu mouse at 100 mg/kg, po; assay type: ADME, organism-based; set-up: dose 100 mg/kg, route oral; details: in vivo; outline: as §2
# [5] = Cytotoxicity against human KPL4 cells expressing PI3Kalpha H1047R mutant assessed as growth inhibition after 96 hrs; assay type: functional, cell-based; details: KPL4, 96 h
# Outline: (§3)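 KPL-4 breast, HCT116 colon and PC-3 prostate cancer cells were exposed to a range of compound concentrations for 96 h. Growth inhibition was read with Cell Counting Kit-8.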
# HCT-116 = assay: Cytotoxicity against human HCT116 cells expressing PI3Kalpha H1047R mutant assessed as growth inhibition after 96 hrs; assay type: functional, cell-based; details: HCT-116, 96 h; outline: as §3
# [6] = Half life in mouse liver microsomes at 1 uM in presence of NADPH; assay type: ADME, Microsome
# Outline: (§4)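 Compound at 1 µM was incubated at 37 °C for 30 min with human or mouse liver microsomes (0.5 mg protein/ml) in 50 mM phosphate buffer, pH 7.4, with 1 mM NADPH. The reaction was quenched with three volumes of acetonitrile and centrifuged. Remaining compound in the supernatant was quantified by LC/MS.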
# [7] = Half life in mouse liver microsomes at 5 uM in presence of UDPGA; assay type: ADME, Microsome; outline: as §1
# PC-3 = assay: Cytotoxicity against PTEN-deficient human PC3 cells assessed as growth inhibition after 96 hrs; assay type: functional, cell-based; details: PC-3, 96 h; outline: as §3
# [8] = AUC in BALB/c nu mouse at 100 mg/kg, po; assay type: ADME, organism-based; set-up: dose 100 mg/kg, route oral; details: plasma; outline: as §2
# [9] = Antitumor activity against human KPL4 cells expressing PI3Kalpha H1047R mutant xenografted in BALB nu/nu mouse assessed as tumor growth inhibition at 80mg/kg, po qd relative to control; assay type: functional; details: read-out: TGI
# Outline: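 KPL-4 cells were injected orthotopically into the mammary fat pad of female BALB-nu/nu mice. Tumors were measured with a gauge twice weekly, with volume = length × width²/2. Once tumors reached about 200 mm³, mice were randomized (n = 5 per group) and treatment began.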
# [10] = Half life in BALB/c nu mouse at 10 mg/kg, iv; assay type: ADME, organism-based; set-up: dose 10 mg/kg, route intravenous; details: in vivo; outline: as §2
# [11] = AUC in BALB/c nu mouse at 10 mg/kg, iv; assay type: ADME, organism-based; set-up: dose 10 mg/kg, route intravenous; details: plasma; outline: as §2
# [12] = Apparent oral clearance in BALB/c nu mouse at 100 mg/kg; assay type: ADME, organism-based; set-up: dose 100 mg/kg, route oral; details: in vivo; outline: as §2
# [13] = Half life in human liver microsomes at 1 uM in presence of NADPH; assay type: ADME, Microsome; outline: as §4
# Sequence of Phosphatidylinositol 4,5-bisphosphate 3-kinase catalytic subunit alpha isoform (P42336 whole entry, canonical isoform): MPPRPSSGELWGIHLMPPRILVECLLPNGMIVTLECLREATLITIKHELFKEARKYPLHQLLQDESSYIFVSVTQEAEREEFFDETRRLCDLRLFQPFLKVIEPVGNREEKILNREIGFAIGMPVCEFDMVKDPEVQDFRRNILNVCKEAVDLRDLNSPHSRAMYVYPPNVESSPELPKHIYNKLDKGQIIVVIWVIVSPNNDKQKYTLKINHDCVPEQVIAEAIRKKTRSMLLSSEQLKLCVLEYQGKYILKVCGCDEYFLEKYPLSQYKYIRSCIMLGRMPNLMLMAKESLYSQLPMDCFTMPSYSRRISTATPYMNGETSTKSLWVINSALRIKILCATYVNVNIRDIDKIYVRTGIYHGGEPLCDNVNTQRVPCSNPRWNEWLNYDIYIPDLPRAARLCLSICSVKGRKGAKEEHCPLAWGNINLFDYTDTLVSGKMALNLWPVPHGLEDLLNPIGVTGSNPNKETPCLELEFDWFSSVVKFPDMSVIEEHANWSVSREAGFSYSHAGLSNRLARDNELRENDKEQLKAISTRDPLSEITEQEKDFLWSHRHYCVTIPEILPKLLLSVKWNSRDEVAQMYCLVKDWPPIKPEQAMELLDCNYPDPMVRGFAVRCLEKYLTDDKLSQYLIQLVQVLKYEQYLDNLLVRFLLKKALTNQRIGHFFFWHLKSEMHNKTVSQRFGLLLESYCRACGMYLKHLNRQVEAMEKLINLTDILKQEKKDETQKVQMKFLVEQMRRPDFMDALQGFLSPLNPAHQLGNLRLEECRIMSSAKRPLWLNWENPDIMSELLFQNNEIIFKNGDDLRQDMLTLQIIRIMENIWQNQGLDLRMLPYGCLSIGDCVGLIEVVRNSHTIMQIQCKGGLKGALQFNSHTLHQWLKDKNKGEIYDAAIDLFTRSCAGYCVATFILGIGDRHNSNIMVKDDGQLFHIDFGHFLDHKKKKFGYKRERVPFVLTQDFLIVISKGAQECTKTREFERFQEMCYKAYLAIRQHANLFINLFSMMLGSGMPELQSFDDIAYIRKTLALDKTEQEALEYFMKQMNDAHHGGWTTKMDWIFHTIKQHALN
Structure (SMILES),IC50 [1],also measured
COc1cccc(-c2nc(N3CCOCC3)nc3c2CCN3c2ccncc2)c1,410 nM,–
Nc1n[nH]c2cc(-c3nc(N4CCOCC4)nc4c3CCN4c3ccncc3)ccc12,> 50000 nM,–
Nc1ncc(-c2nc(N3CCOCC3)nc3c2CCN3c2cccnc2)cn1,–,half-life at 5 µM [2]: > 1 h; half-life [3]: 6.58 h; Cmax [4]: 4190 ng/mL; IC50 [5]: 15 nM; IC50 (HCT-116): 170 nM; half-life at 1 µM [6]: 1.05 h; half-life at 5 µM [7]: > 1 h; IC50 (PC-3): 420 nM; AUC [8]: 19400 ng·h/mL; inhibition in vivo at 80 mg/kg [9]: 166%; half-life [10]: 10.3 h; AUC [11]: 4690 ng·h/mL; CL/F [12]: 86.1 mL/min/kg
Cc1cc(N2CCc3c(-c4cccc(O)c4)nc(N4CCOCC4)nc32)ccn1,170 nM,–
Oc1cccc(-c2nc(N3CCOCC3)nc3c2CCN3c2ccccn2)c1,> 50000 nM,–
Oc1cccc(-c2nc(N3CCOCC3)nc3c2CCN3c2ccnc(O)c2)c1,200 nM,–
Cc1c(O)cccc1-c1nc(N2CCOCC2)nc2c1CCN2c1ccncc1,> 50000 nM,–
Cn1ccc(N2CCc3c(-c4cccc(O)c4)nc(N4CCOCC4)nc32)n1,230 nM,–
CNS(=O)(=O)c1cccc(-c2nc(N3CCOCC3)nc3c2CCN3c2ccncc2)c1,> 50000 nM,–
NC(=O)c1cccc(-c2nc(N3CCOCC3)nc3c2CCN3c2ccncc2)c1,19000 nM,–
CNC(=O)c1cccc(-c2nc(N3CCOCC3)nc3c2CCN3c2ccncc2)c1,2400 nM,–
c1cc(-c2nc(N3CCOCC3)nc3c2CCN3c2ccncc2)ccn1,22600 nM,–
c1cc(N2CCc3c(-c4ccc5[nH]ncc5c4)nc(N4CCOCC4)nc32)ccn1,> 50000 nM,–
Nc1cccc(-c2nc(N3CCOCC3)nc3c2CCN3c2ccncc2)c1,3700 nM,–
c1cc(-c2nc(N3CCOCC3)nc3c2CCN3c2ccncc2)c2cn[nH]c2c1,> 50000 nM,–
c1cc(-c2nc(N3CCOCC3)nc3c2CCN3c2ccncc2)c2[nH]ncc2c1,> 50000 nM,–
O=C(O)c1cccc(-c2nc(N3CCOCC3)nc3c2CCN3c2ccncc2)c1,> 50000 nM,–
Nc1ncc(-c2nc(N3CCOCC3)nc3c2CCN3c2ccncc2)cn1,26 nM,half-life at 5 µM [2]: > 1 h; half-life at 1 µM [13]: 2.12 h; IC50 [5]: 29 nM; IC50 (HCT-116): 91 nM; half-life at 1 µM [6]: 0.45 h; half-life at 5 µM [7]: > 1 h; IC50 (PC-3): 120 nM
c1cc(N2CCc3c(-c4cncnc4)nc(N4CCOCC4)nc32)ccn1,440 nM,–
Cc1ccc(-c2nc(N3CCOCC3)nc3c2CCN3c2ccncc2)cc1O,> 50000 nM,–
Oc1cccc(-c2nc(N3CCOCC3)nc3c2CCN3c2ccncc2)c1,–,IC50 (HCT-116): 720 nM; half-life at 1 µM [6]: 0.333 h; half-life at 5 µM [7]: 0.102 h; IC50 (PC-3): 140 nM
Oc1cccc(-c2nc(N3CCOCC3)nc3c2CCN3c2ccc3ncccc3c2)c1,> 50000 nM,–
c1cncc(-c2nc(N3CCOCC3)nc3c2CCN3c2ccncc2)c1,1700 nM,–
c1cc(N2CCc3c(-c4ccc5cn[nH]c5c4)nc(N4CCOCC4)nc32)ccn1,> 50000 nM,–
Oc1cccc(-c2nc(N3CCOCC3)nc3c2CCN3c2nccs2)c1,49 nM,–
Oc1cccc(-c2nc(N3CCOCC3)nc3c2CCN3c2ccccc2)c1,1220 nM,–
